Test [1] concerns the target Melanocyte-stimulating hormone receptor (Homo sapiens, UniProt Q01726). As to the kind of experiment: Agonist activity at human MC1R expressed in CHO cells after 4 hrs by luciferase reporter gene assay. Summed up: (§1)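 CHO-6xCRE-luc+ cells expressing the human receptor, plated at 4000 cells/well in DMEM/F12 with 10% FBS 48 h before assay. Switched to serum-free medium 16 h before compound addition, then incubated 4 h at 37 °C. Luciferase read after 10 min dark adaptation. Activity expressed as % of fold stimulation by 1 × 10^-7 M NDP-aMSH (duplicate control wells).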
A general note: A reporter such as luciferase makes a cellular process visible.

For the next test, the target named is Melanocortin receptor 4 (Homo sapiens, UniProt P32245). In words: Agonist activity at human MC4R expressed in CHO cells after 4 hrs by luciferase reporter gene assay. Summed up: as §1
Chain of Melanocortin receptor 4 (P32245 whole entry): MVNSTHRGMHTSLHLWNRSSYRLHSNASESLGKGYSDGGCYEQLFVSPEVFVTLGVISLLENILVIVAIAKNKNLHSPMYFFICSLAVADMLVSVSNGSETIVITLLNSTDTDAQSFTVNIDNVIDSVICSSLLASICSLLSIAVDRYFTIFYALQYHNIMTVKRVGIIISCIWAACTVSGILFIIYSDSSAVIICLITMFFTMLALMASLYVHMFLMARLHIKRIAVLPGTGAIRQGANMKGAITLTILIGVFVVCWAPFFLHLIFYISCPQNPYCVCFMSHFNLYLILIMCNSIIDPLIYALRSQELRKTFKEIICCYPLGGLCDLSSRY

Structures can show the parent of a compound that is named as a salt.

As usually defined, the EC50 is the concentration that produces a half-maximal response. A lower EC50 goes with greater potency.

Chain of Melanocyte-stimulating hormone receptor (Q01726 whole entry): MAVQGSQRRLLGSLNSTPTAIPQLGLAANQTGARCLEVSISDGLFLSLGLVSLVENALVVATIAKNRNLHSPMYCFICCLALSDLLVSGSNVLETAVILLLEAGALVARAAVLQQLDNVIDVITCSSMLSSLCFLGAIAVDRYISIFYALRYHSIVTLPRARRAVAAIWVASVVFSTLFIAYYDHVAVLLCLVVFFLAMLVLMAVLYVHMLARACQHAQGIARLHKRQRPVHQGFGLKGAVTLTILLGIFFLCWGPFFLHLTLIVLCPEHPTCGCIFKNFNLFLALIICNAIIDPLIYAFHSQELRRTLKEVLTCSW

Consider `CC(C)N(C(=O)CN1C=CN(c2ccccc2)C(=O)[C@@H](Cc2n[nH]c3ccccc23)C1=O)c1ccccc1`, for which the EC50 in test [1] is above 31.6 µM. At Melanocortin receptor 4, `CC(C)N(C(=O)CN1C=CN(c2ccccc2)C(=O)C(Cc2n[nH]c3ccccc23)C1=O)c1ccc(O)cc1` (stereo unspecified) registered an EC50 above 31.6 µM.

Regarding `COc1ccc(N(C(=O)CN2C=CN(C3CCCCC3)C(=O)C(Cc3ccccc3)C2=O)C(C)C)cc1` (racemic) [(+/-)-2-[4-Cyclohexyl-5,7-dioxo-6-(phenylmethyl)-4,5,6,7-tetrahydro-1H-1,4-diazepin-1-yl]-N-(1-methylethyl)-N-[4-(methyloxy)phenyl]acetamide], the EC50 (at Melanocortin receptor 4; in test [1]) was above 31.6 µM throughout.

As for `COc1ccc(N(C(=O)CN2C=CN(C3CCCCC3)C(=O)C(Cc3n[nH]c4ccccc34)C2=O)C(C)C)cc1` (racemic) [(+/-)-2-[4-Cyclohexyl-6-(1H-indazol-3-ylmethyl)-5,7-dioxo-4,5,6,7-tetrahydro-1H-1,4-diazepin-1-yl]-N-(1-methylethyl)-N-[4-(methyloxy)phenyl]acetamide trifluoroacetate], the EC50 (on Melanocortin receptor 4; in test [1]) was above 31.6 µM each time. `COc1ccc(N(C(=O)CN2C=CN(Cc3ccccc3)C(=O)C(Cc3n[nH]c4ccccc34)C2=O)C(C)C)cc1` (racemic) [(+/-)-2-[6-(1H-Indazol-3-ylmethyl)-5,7-dioxo-4-(phenylmethyl)-4,5,6,7-tetrahydro-1H-1,4-diazepin-1-yl]-N-(1-methylethyl)-N-[4-(methyloxy)phenyl]acetamide]: the EC50 at Melanocortin receptor 4 is above 31.6 µM. Molecule `CC(C)N(C(=O)CN1C=CN(c2ccccc2)C(=O)C(Cc2n[nH]c3ccccc23)C1=O)c1ccc(N2CCOCC2)cc1` (racemic) [(+/-)-2-[6-(1H-Indazol-3-ylmethyl)-5,7-dioxo-4-phenyl-4,5,6,7-tetrahydro-1H-1,4-diazepin-1-yl]-N-(1-methylethyl)-N-[4-(4-morpholinyl)phenyl]acetamide] had an EC50 on Melanocortin receptor 4 above 31.6 µM. Still for that read-out and setting: the figure for `CC(C)N(C(=O)CN1C=CN(C)C(=O)C(Cc2n[nH]c3cc(F)ccc23)C1=O)c1ccc(F)cc1` (racemic) [(+/-)-2-{6-[(6-Fluoro-1H-indazol-3-yl)methyl]-4-methyl-5,7-dioxo-4,5,6,7-tetrahydro-1H-1,4-diazepin-1-yl}-N-(4-fluorophenyl)-N-(1-methylethyl)acetamide] is above 31.6 µM. Regarding `COc1ccc(N(C(=O)CN2C=CN(c3ccccc3)C(=O)C(Cc3nn(C)c4ccccc34)C2=O)C(C)C)cc1` (racemic) [(+/-)-N-(1-methylethyl)-2-{6-[(1-methyl-1H-indazol-3-yl)methyl]-5,7-dioxo-4-phenyl-4,5,6,7-tetrahydro-1H-1,4-diazepin-1-yl}-N-[4-(methyloxy)phenyl]acetamide], the EC50 (on Melanocortin receptor 4; in test [1]) was above 31.6 µM throughout.
